# Source: ChEMBL document CHEMBL1122782, “Bulky amine analogues of ketoprofen: potent antiinflammatory agents” (J Med Chem, 1984)
# What was measured:
# Rattus norvegicus [1] = test: Antiinflammatory efficacy is measured by the percent inhibition of paw volume during the 3 week adjuvant arthritis test at 0.02 mM/kg (8.76 mg); assay type: functional
# How it was run: (§1)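 Male Sprague-Dawley rats (200–230 g) were used in groups of eight. Each received 0.1 mL of 0.6% M. butyricum in heavy mineral oil into the plantar tissue of one hind paw. Daily oral gavage in 1% gum tragacanth or corn oil-water emulsion began on the injection day and ran 21 days. Total hind paw volume was measured by mercury displacement, and inhibition was taken versus vehicle-treated adjuvant controls.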
# Rattus norvegicus [2] = test: Ulcerogenicity was measured in intestine during the 3 week adjuvant arthritis test, no of animals with ulcers out of 8 animals tested at 0.02 mM/kg (8.76 mg) was reported; assay type: functional
# How it was run: (§2)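 In the 21-day adjuvant arthritis model, male Sprague-Dawley rats (200–230 g) received an M. butyricum mineral-oil suspension into one hind paw. They were dosed daily by gavage from the day of injection. At the end of the study the rats were killed, and the small intestines were examined for ulcers. Results are given as the number of ulcerated animals over the number tested.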
# Rattus norvegicus [3] = test: Antiinflammatory efficacy is measured by the weight gain in rats during the 3 week adjuvant arthritis test at 0.005 mM/kg (2.19 mg); assay type: functional
# How it was run: (§3)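 Rats were adjuvant-injected (M. butyricum in mineral oil, one hind paw) or given a mineral-oil placebo. They were dosed by gavage daily for 21 days from the injection day, with vehicle only for both control groups, then weighed at the end. Weight gain % = (treated − adjuvant control)/(negative control − adjuvant control) × 100.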
# Rattus norvegicus [4] = test: Ulcerogenicity was measured in intestine during the 3 week adjuvant arthritis test, no of animals with ulcers out of animals tested at 0.08 mM/kg (35.0 mg) was reported; toxic; assay type: functional, organism-based
# How it was run: (§4)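 Male Sprague-Dawley rats (200–230 g) were injected in the plantar tissue of one hind paw with 0.1 mL of 0.6% M. butyricum suspension in heavy mineral oil. Daily oral gavage began on the day of adjuvant injection and ran for the 21 days, with drug suspended in 1% gum tragacanth or a corn oil-water emulsion. At the end the rats were sacrificed and the small intestine and stomach were examined for ulcers. Results are given as animals with ulcers/animals tested.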
# Rattus norvegicus [5] = test: Potency relative to phenylbutazone at 0.005 mM/kg; assay type: functional
# Rattus norvegicus [6] = test: Antiinflammatory efficacy is measured by the weight gain in rats during the 3 week adjuvant arthritis test at 0.02 mM/kg (8.76 mg); assay type: functional; how it was run: as §3
# Rattus norvegicus [7] = test: Antiinflammatory efficacy is measured by the percent inhibition of paw volume during the 3 week adjuvant arthritis test at 0.005 mM/kg (2.19 mg); assay type: functional; how it was run: as §1
# Rattus norvegicus [8] = test: Ulcerogenicity was measured in stomach during the 3 week adjuvant arthritis test, no of animals with ulcers out of 8 animals tested at 0.02 mM/kg (8.76 mg) was reported; assay type: functional; how it was run: as §4
# Rattus norvegicus [9] = organism: Rattus norvegicus; test: Compound was evaluated for highest non-ulcerogenic dose (less than 50% ulcer incidence); assay type: functional; conditions: read-out: ED50
# How it was run: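 Taken from the 21-day adjuvant arthritis test in male Sprague-Dawley rats dosed orally each day from the day of adjuvant injection. Small intestines and stomachs were examined for ulceration at the end. The value is the highest dose giving less than 50% ulcer incidence.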
# Rattus norvegicus [10] = test: The mean increase in paw volume was compared between drug treated groups and placebo to calculate the percent inhibition in rats at 0.02 mmol/kg by carrageenan Edema Assay; 50-59; assay type: functional
# Rattus norvegicus [11] = test: Ulcerogenicity was measured in intestine during the 3 week adjuvant arthritis test, no of animals with ulcers out of 4 animals tested at 0.002 mM/kg (0.51 mg) was reported; assay type: functional
# How it was run: (§5)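 Male Sprague-Dawley rats (200–230 g) got 0.1 mL of a 0.6% M. butyricum adjuvant suspension in heavy mineral oil into the plantar tissue of one hind paw. Oral gavage dosing started the same day and continued daily for 21 days, in 1% gum tragacanth or corn oil-water emulsion. At the end, rats were killed and the small intestine and stomach were examined for ulcers, reported as animals with ulcers over animals tested.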
# Rattus norvegicus [12] = test: Potency relative to phenylbutazone at 0.006 mM/kg; assay type: functional
# How it was run: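 21-day adjuvant arthritis in male Sprague-Dawley rats (0.6% M. butyricum in mineral oil, intraplantar), with daily oral gavage from the day of adjuvant injection. Total hind-paw volume was measured by mercury displacement and percent inhibition calculated against adjuvant controls. The ED50 for 50% inhibition of paw volume was expressed relative to phenylbutazone, with 95% confidence limits.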
# Rattus norvegicus [13] = test: Ulcerogenicity was measured in intestine during the 3 week adjuvant arthritis test, no of animals with ulcers out of animals tested at 0.06 mM/kg (15.2 mg) was reported; toxic; assay type: functional, organism-based; how it was run: as §5
# Rattus norvegicus [14] = test: Ulcerogenicity was measured in intestine during the 3 week adjuvant arthritis test, no of animals with ulcers out of 31 animals tested at 0.03 mM/kg (7.62 mg) was reported; assay type: functional; how it was run: as §5
# Rattus norvegicus [15] = test: The percent inhibition was calculated from the average differences in hind paw volume between the adjuvant injected controls and the adjuvant-injected medicated rats at 0.08 mmol/kg; 0.009-82; assay type: functional; conditions: read-out: Inhibition
# Rattus norvegicus [16] = test: Ulcerogenicity was measured in intestine during the 3 week adjuvant arthritis test, no of animals with ulcers out of 24 animals tested at 0.009 mM/kg (2.29 mg) was reported; assay type: functional; how it was run: as §5
# Rattus norvegicus [17] = test: Ulcerogenicity was measured in stomach during the 3 week adjuvant arthritis test, no of animals with ulcers out of 4 animals tested at 0.002 mM/kg (0.51 mg) was reported; assay type: functional; how it was run: as §5
# Rattus norvegicus [18] = test: Antiinflammatory efficacy is measured by the weight gain in rats during the 3 week adjuvant arthritis test at 0.009 mM/kg (2.29 mg); assay type: functional; how it was run: as §3
# Rattus norvegicus [19] = test: Antiinflammatory efficacy is measured by the percent inhibition of paw volume during the 3 week adjuvant arthritis test at 0.002 mM/kg (0.51 mg); assay type: functional; how it was run: as §1
# Rattus norvegicus [20] = test: Ulcerogenicity was measured in stomach during the 3 week adjuvant arthritis test, no of animals with ulcers out of 31 animals tested at 0.03 mM/kg (7.62 mg) was reported; assay type: functional; how it was run: as §5
# Rattus norvegicus [21] = test: Antiinflammatory efficacy is measured by the weight gain in rats during the 3 week adjuvant arthritis test at 0.002 mM/kg (0.51 mg); assay type: functional; how it was run: as §3
# Rattus norvegicus [22] = test: The mean increase in paw volume was compared between drug treated groups and placebo to calculate the percent inhibition in rats at 0.02 mmol/kg by carrageenan Edema Assay; 60-69; assay type: functional
# Rattus norvegicus [23] = test: Antiinflammatory efficacy is measured by the weight gain in rats during the 3 week adjuvant arthritis test at 0.006 mM/kg (0.152 mg); assay type: functional; how it was run: as §3
# Rattus norvegicus [24] = test: Ulcerogenicity was measured in stomach during the 3 week adjuvant arthritis test, no of animals with ulcers out of 24 animals tested at 0.009 mM/kg (2.29 mg) was reported; assay type: functional; how it was run: as §5
# Rattus norvegicus [25] = test: Antiinflammatory efficacy is measured by the percent inhibition of paw volume during the 3 week adjuvant arthritis test at 0.009 mM/kg (2.29 mg); assay type: functional; how it was run: as §1
# Rattus norvegicus [26] = test: Antiinflammatory efficacy is measured by the percent inhibition of paw volume during the 3 week adjuvant arthritis test at 0.006 mM/kg ([…]); assay type: functional; how it was run: as §1
# Rattus norvegicus [27] = test: The percent inhibition was calculated from the average differences in hind paw volume between the adjuvant injected controls and the adjuvant-injected medicated rats at 0.08 mmol/kg; 80-89; assay type: functional
# Rattus norvegicus [28] = test: Ulcerogenicity was measured in stomach during the 3 week adjuvant arthritis test, no of animals with ulcers out of 4 animals tested at 0.02 mM/kg (8.07 mg) was reported; assay type: functional; how it was run: as §4
# Rattus norvegicus [29] = test: Antiinflammatory efficacy is measured by the weight gain in rats during the 3 week adjuvant arthritis test at 0.08 mM/kg (32.3 mg); assay type: functional; how it was run: as §3
# Rattus norvegicus [30] = test: Antiinflammatory efficacy is measured by the weight gain in rats during the 3 week adjuvant arthritis test at 0.005 mM/kg (2.02 mg); assay type: functional; how it was run: as §3
# Rattus norvegicus [31] = test: Antiinflammatory efficacy is measured by the percent inhibition of paw volume during the 3 week adjuvant arthritis test at 0.08 mM/kg (32.3 mg); assay type: functional; how it was run: as §1
# Rattus norvegicus [32] = test: Antiinflammatory efficacy is measured by the percent inhibition of paw volume during the 3 week adjuvant arthritis test at 0.02 mM/kg (8.07 mg); assay type: functional; how it was run: as §1
# Rattus norvegicus [33] = test: The mean increase in paw volume was compared between drug treated groups and placebo to calculate the percent inhibition in rats at 0.02 mmol/kg by carrageenan Edema Assay; 30-39; assay type: functional; conditions: Rattus norvegicus
# Rattus norvegicus [34] = test: Ulcerogenicity was measured in stomach during the 3 week adjuvant arthritis test, no of animals with ulcers out of 15 animals tested at 0.08 mM/kg (32.3 mg) was reported; assay type: functional; how it was run: as §4
# Mus musculus = organism: Mus musculus; test: Effective Dose 50 is the amount of material required to elicit analgesic effect in 50% of an animal population
# Rattus norvegicus [35] = test: Ulcerogenicity was measured in intestine during the 3 week adjuvant arthritis test, no of animals with ulcers out of tested animals at 0.16 mM/kg (64.6 mg) was reported; Toxic; assay type: functional, organism-based; how it was run: as §4
# Rattus norvegicus [36] = test: Antiinflammatory efficacy is measured by the weight gain in rats during the 3 week adjuvant arthritis test at 0.02 mM/kg (8.07 mg); assay type: functional; how it was run: as §3
# Rattus norvegicus [37] = organism: Rattus norvegicus; test: Effective Dose 50 is the amount of material required to produce effect in 50% of an animal population; assay type: functional
# Rattus norvegicus [38] = test: Ulcerogenicity was measured in intestine during the 3 week adjuvant arthritis test, no of animals with ulcers out of 4 animals tested at 0.02 mM/kg (8.07 mg) was reported; assay type: functional; how it was run: as §2
# Rattus norvegicus [39] = test: Ulcerogenicity was measured in intestine during the 3 week adjuvant arthritis test, no of animals with ulcers out of 15 animals tested at 0.08 mM/kg (32.3 mg) was reported; assay type: functional; how it was run: as §2
# Rattus norvegicus [40] = test: Antiinflammatory efficacy is measured by the percent inhibition of paw volume during the 3 week adjuvant arthritis test at 0.005 mM/kg (2.02 mg); assay type: functional; how it was run: as §1
# Rattus norvegicus [41] = test: The percent inhibition was calculated from the average differences in hind paw volume between the adjuvant injected controls and the adjuvant-injected medicated rats at 0.08 mmol/kg; 50-59; assay type: functional
# Rattus norvegicus [42] = test: The mean increase in paw volume was compared between drug treated groups and placebo to calculate the percent inhibition in rats at 0.02 mmol/kg by carrageenan Edema Assay; 0-19; assay type: functional
compound,measurement,setting,value
CC(CN1CCCCC1CC1CCCCC1)c1cccc(C(=O)c2ccc(Cl)cc2)c1 (stereo not given),Inhibition,Rattus norvegicus [1],90%
same,Ulcerogenic index,Rattus norvegicus [2],0
same,Weight gain,Rattus norvegicus [3],34%
same,Ulcerogenic index,Rattus norvegicus [4],Toxic
same,Relative potency,Rattus norvegicus [5],11.9%
same,Weight gain,Rattus norvegicus [6],89%
same,Inhibition,Rattus norvegicus [7],62%
same,Ulcerogenic index,Rattus norvegicus [8],0
same,highest non-ulcerogenic dose,Rattus norvegicus [9],3 µmol/kg
same,inhibition in vivo at 20 µmol/kg,Rattus norvegicus [10],50%
CC(C(=O)O)c1cccc(C(=O)c2ccccc2)c1 (stereo not given) [KETOPROFEN],Ulcerogenic index,Rattus norvegicus [11],0
same,Relative potency,Rattus norvegicus [12],32.4%
same,Ulcerogenic index,Rattus norvegicus [13],Toxic
same,Ulcerogenic index,Rattus norvegicus [14],22
same,inhibition in vivo at 80 µmol/kg,Rattus norvegicus [15],82%
same,Ulcerogenic index,Rattus norvegicus [16],4
same,Ulcerogenic index,Rattus norvegicus [17],0
same,Weight gain,Rattus norvegicus [18],79%
same,Inhibition,Rattus norvegicus [19],68%
same,Ulcerogenic index,Rattus norvegicus [20],3
same,Weight gain,Rattus norvegicus [21],35%
same,inhibition in vivo at 20 µmol/kg,Rattus norvegicus [22],60%
same,Weight gain,Rattus norvegicus [23],21%
same,Ulcerogenic index,Rattus norvegicus [24],6
same,Inhibition,Rattus norvegicus [25],82%
same,highest non-ulcerogenic dose,Rattus norvegicus [9],1 µmol/kg
same,Inhibition,Rattus norvegicus [26],31%
CC(CN1CCCCC1CC1CCCCC1)c1cccc(C(=O)c2ccccc2)c1 (stereo not given),inhibition in vivo at 80 µmol/kg,Rattus norvegicus [27],80%
same,Ulcerogenic index,Rattus norvegicus [28],0
same,Relative potency,Rattus norvegicus [5],8.7%
same,Weight gain,Rattus norvegicus [29],82%
same,Weight gain,Rattus norvegicus [30],27%
same,Inhibition,Rattus norvegicus [31],90%
same,Inhibition,Rattus norvegicus [32],79%
same,inhibition in vivo at 20 µmol/kg,Rattus norvegicus [33],30%
same,Ulcerogenic index,Rattus norvegicus [34],1
same,ED50,Mus musculus,55 mg/kg
same,Ulcerogenic index,Rattus norvegicus [35],Toxic
same,Weight gain,Rattus norvegicus [36],55%
same,ED50,Rattus norvegicus [37],3 µmol/kg
same,Ulcerogenic index,Rattus norvegicus [38],1
same,Ulcerogenic index,Rattus norvegicus [39],4
same,Inhibition,Rattus norvegicus [40],56%
CC1CCCC(C)N1CCc1cccc(C(O)c2ccccc2)c1 (stereo not given),inhibition in vivo at 80 µmol/kg,Rattus norvegicus [41],50%
same,inhibition in vivo at 20 µmol/kg,Rattus norvegicus [42],0%
